The results in this text go back to publication PMC10716778 (The Journal of Biological Chemistry, 2023).

≈ marks a conversion by molar mass, not a printed value. Some results are limits rather than exact numbers.

Data set [1] concerns Escherichia coli Top10 vector control (no β-lactamase). In words: MIC by broth dilution, E. coli vector control. The format is cell-based. (In general: Dilution methods test growth across graded concentrations, often in twofold steps.)
Data set [2] deals with Escherichia coli expressing KPC-2. As to the kind of experiment: MIC by broth dilution, E. coli expressing KPC-2. Type of data set: cell-based.
In data set [3] the test system is Escherichia coli expressing KPC-44. As to the kind of experiment: MIC by broth dilution, E. coli expressing KPC-44. Type of data set: cell-based. The conditions noted are these: for MIC: Escherichia coli; for fold lower MIC than WT KPC-2: E. coli expressing KPC-44 vs KPC-2.
The test system of data set [4] is CC(C)(O/N=C(\C(=O)N[C@@H]1C(=O)N2C(C(=O)[O-])=C(C[n+]3ccccc3)CS[C@H]12)c1csc(N)n1)C(=O)O. As to the kind of experiment: purified protein, by the assay type. The conditions noted are these: other: substrate hydrolysis by KPC-2, 30 °C, pH 7.
Data set [5] concerns C[C@@H](O)[C@H]1C(=O)N2C(C(=O)O)=C(SCCN=CN)C[C@H]12. In words: purified protein, by the assay type. The conditions noted are these: other: substrate hydrolysis by KPC-2, 30 °C, pH 7.
Data set [6] has as its system C[C@@H](O)[C@H]1C(=O)N2C(C(=O)O)=C(S[C@@H]3CN[C@H](C(=O)N(C)C)C3)[C@H](C)[C@H]12. In words: purified protein, by the assay type. The conditions noted are these: other: substrate hydrolysis by KPC-2, 30 °C, pH 7.
Data set [7] addresses T1, KPC-44 (Klebsiella pneumoniae, UniProt Q9F663, DUP260-274). Type of data set: biochemical. Particulars: for kcat / Km: substrate hydrolysis by KPC-44, 30 °C; for kcat: 50 mM sodium phosphate pH 7; for Km: pH 7; for fold lower kcat than KPC-2 / fold lower kcat/KM than KPC-2: KPC-44 vs KPC-2.
Data set [8] has as its target T2, KPC-2 (Klebsiella pneumoniae, UniProt Q9F663). In words: Steady-state kinetics of β-lactam hydrolysis by KPC-2. Particulars: substrate hydrolysis by KPC-2; 30 °C, 50 mM sodium phosphate pH 7.
The target of data set [9] is T2, KPC-2. As to the kind of experiment: Decarbamylation/deborylation rate. Type of data set: biochemical. The conditions noted are these: jump dilution, 30 °C. In short, it runs like this:
(§1)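 It was then diluted 100-fold into the same buffer and added to 200 μM nitrocefin at 1:10. Recovery of activity was followed continuously at A482, 30 °C. Vaborbactam deborylation was run the same way.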

Data set [10] concerns the target T1, KPC-44. In words: Decarbamylation/deborylation rate. Type of data set: biochemical. The conditions noted are these: for k-2: KPC-44, jump dilution, 30 °C. In short, it runs like this:
as §1

Data set [11] has as its target T2, KPC-2. As to the kind of experiment: Inhibition of nitrocefin hydrolysis. The format is biochemical.
The target of data set [12] is T1, KPC-44. In words: Inhibition of nitrocefin hydrolysis. The format is biochemical.

The term MIC denotes the smallest concentration in the dilution series that meets the test's criterion for growth inhibition. The low end stands for greater potency, the high end for weaker potency. On to `CC(C)(O/N=C(\C(=O)N[C@@H]1C(=O)N2C(C(=O)[O-])=C(C[n+]3ccccc3)CS[C@H]12)c1csc(N)n1)C(=O)O` [Ceftazidime], for which the minimum inhibitory concentration (MIC) worked out at 0.5 µg/mL (≈ 0.915 µM) in [1], 2 µg/mL (≈ 3.66 µM) in [2] and 8 µg/mL (≈ 14.6 µM) in [3].
As a reminder, the kcat is the number of substrate molecules converted per active site and unit of time at saturation. The term kcat/Km denotes the turnover number divided by the Michaelis constant. For orientation: Km means the substrate concentration at which the rate is half of its maximum. Consider KPC-2 (Klebsiella pneumoniae), for which, in [4], the kcat is over 0.8 s⁻¹ and the kcat/Km is 1100 ± 66 M⁻¹ s⁻¹. In data set [5], the Km stood at 130 ± 33 µM, the kcat came to 50 ± 4.5 s⁻¹ and the kcat/Km is 380000 ± 100000 M⁻¹ s⁻¹. In data set [6], the Km was 19 ± 2.9 µM, the kcat turned out to be 3.3 ± 0.18 s⁻¹ and the kcat/Km worked out at 170000 ± 28000 M⁻¹ s⁻¹.
As for `CC1(C)S[C@@H]2[C@H](NC(=O)[C@H](N)c3ccccc3)C(=O)N2[C@H]1C(=O)O` [Ampicillin], in [1], the lowest concentration to inhibit growth (MIC) was 4 µg/mL (≈ 11.4 µM). Moreover, in data set [2], 128 µg/mL (≈ 366 µM) was the least that counted as inhibitory (MIC). Also, in data set [3], the “fold lower MIC than WT KPC-2” value is listed as 2 fold and the MIC was found to be 64 µg/mL (≈ 183 µM). Further, in [7], the kcat worked out at 126 ± 5 s⁻¹ and the Km worked out at 232 ± 22 µM.
As to `O=C(Cc1cccs1)N[C@@H]1C(=O)N2C(C(=O)O)=C(/C=C/c3ccc([N+](=O)[O-])cc3[N+](=O)[O-])CS[C@H]12` [Nitrocefin], in data set [7], the kcat is 20 ± 0.67 s⁻¹ and the Km worked out at 16 ± 1.4 µM. The kcat in data set [8] amounted to 130 ± 2.2 s⁻¹.
In the case of `NC(=O)[C@@H]1CC[C@@H]2CN1C(=O)N2OS(=O)(=O)O` [Avibactam], the k-2 entry in data set [9] is “(9.6 ± 0.020) × 10^−5 s^−1”; in data set [10] it was “(7.1 ± 0.32) × 10^−5 s^−1”.
The IC50 is the concentration needed to halve the response being measured. A high value points to lower potency. Consider `O=C(O)C[C@@H]1CC[C@H](NC(=O)Cc2cccs2)B(O)O1` [Vaborbactam], for which the IC50 in data set [11] turned out to be 130 ± 5.4 nM; in data set [12] it was 220 ± 0.92 nM. Besides, the “fold difference in IC50 (less potent versus KPC-44 compared to KPC-2)” value in data set [12] (KPC-44 vs KPC-2) was “less than 2 fold”. The results for the k-2 entry in [9] and in [10] were “(1.2 ± 0.014) × 10^−5 s^−1” and “(2.9 ± 0.047) × 10^−5 s^−1”, respectively. Moreover, the “fold higher k-2 than KPC-2” value in [10] (KPC-44 vs KPC-2) worked out at 3 fold.
For `C[C@@H](O)[C@H]1C(=O)N2C(C(=O)O)=C(SCCN=CN)C[C@H]12` [Imipenem], in data set [1], the MIC was 0.25 µg/mL (≈ 0.835 µM). The lowest concentration to inhibit growth in [2] (MIC) was 1.5 µg/mL (≈ 5.01 µM). Besides, in data set [3], the “fold lower MIC than WT KPC-2” value was determined as 2 fold and inhibition of growth (MIC) required 0.75 µg/mL (≈ 2.51 µM). The “fold higher MIC than negative control” value in data set [3] (E. coli expressing KPC-44 vs no β-lactamase control) came out at 3 fold. In [7], the “fold lower kcat than KPC-2” value came out at 8 fold, the “fold lower kcat/KM than KPC-2” value is 4 fold, the kcat came to 6.4 ± 0.33 s⁻¹ and the Km stood at 57 ± 7.1 µM.
In turn, `C[C@@H](O)[C@H]1C(=O)N2C(C(=O)O)=C(S[C@@H]3CN[C@H](C(=O)N(C)C)C3)[C@H](C)[C@H]12` [Meropenem] returned an MIC in data set [1] of 0.25 µg/mL (≈ 0.652 µM). In data set [2], this compound registered an MIC of 0.375 µg/mL (≈ 0.978 µM). Besides, the MIC in data set [3] was found to be 0.25 µg/mL (≈ 0.652 µM). For the same compound, in [7], the “fold lower kcat than KPC-2” value is 7 fold, the “fold lower kcat/KM than KPC-2” value worked out at 3 fold, the kcat came to 0.46 ± 0.022 s⁻¹ and the Km is 7.3 ± 1.4 µM.
`O=C(O)[C@H]1/C(=C/CO)O[C@@H]2CC(=O)N21` [Clavulanate] registered an IC50 in data set [12] of 4800 ± 170 nM.
